Data on two compounds can be found in article PMC4472004 (Molecular cancer therapeutics, 2014).

Assay [1] addresses PSMA receptor on PC3pip cells (Homo sapiens, UniProt Q04609). Put plainly: Competitive binding assay. The method in brief: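 PC3pip cells (PSMA-transduced PC3; RPMI-1640 with 2 mmol/L L-glutamine and 10% FBS, 37°C, 5% CO2), 5 × 10^5 per tube, incubated 1 h at 37°C with varying test compound concentrations plus 12 nmol/L [3H]-methyl-cysteine urea PSMA radioligand. Cells pelleted at 3,000 × g for 5 min at 4°C and washed 3× with cold PBS. Bound radioactivity by scintillation counting; IC50 from curve fitting.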

Assay [2] relates to PC3pip tumors. Put plainly: In vivo NIR imaging. The arrangement: species or system mice. The conditions noted are these: coinjection; up to 1,000-fold excess of Cys-CO-Glu or PSMA-1; 100-fold excess of ZJ-MCC-Ahx-YYYG.

PSMA receptor on PC3pip cells, sequence (Q04609 whole entry): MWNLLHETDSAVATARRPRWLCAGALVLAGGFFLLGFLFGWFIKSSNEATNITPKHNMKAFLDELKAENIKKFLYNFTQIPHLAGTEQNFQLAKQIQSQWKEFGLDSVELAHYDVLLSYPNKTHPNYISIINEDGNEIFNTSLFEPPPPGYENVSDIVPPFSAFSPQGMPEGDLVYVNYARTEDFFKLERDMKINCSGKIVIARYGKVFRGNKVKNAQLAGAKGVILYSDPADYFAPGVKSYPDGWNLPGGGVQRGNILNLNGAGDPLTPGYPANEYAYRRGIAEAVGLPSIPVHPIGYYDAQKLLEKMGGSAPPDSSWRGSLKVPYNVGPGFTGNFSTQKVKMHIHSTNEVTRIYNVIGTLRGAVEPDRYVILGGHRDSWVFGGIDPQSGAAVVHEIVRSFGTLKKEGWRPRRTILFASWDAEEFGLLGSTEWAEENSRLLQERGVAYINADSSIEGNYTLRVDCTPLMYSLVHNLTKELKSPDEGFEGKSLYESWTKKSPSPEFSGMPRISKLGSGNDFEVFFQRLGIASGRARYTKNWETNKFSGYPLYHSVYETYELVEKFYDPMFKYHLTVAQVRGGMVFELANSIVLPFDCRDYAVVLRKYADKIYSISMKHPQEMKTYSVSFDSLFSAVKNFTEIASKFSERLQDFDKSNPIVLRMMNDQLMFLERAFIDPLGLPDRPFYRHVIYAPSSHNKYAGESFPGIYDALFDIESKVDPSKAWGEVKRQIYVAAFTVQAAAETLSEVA

In the case of “Glu-CO-Glu'-Amc-Ahx-Glu-Glu-Glu-Lys-NH2 [PSMA-1]”, the “binding affinity better than the parent ligand Cys-CO-Glu” value in assay [1] (ratio of IC50 values) is listed as 4.3 fold. For the same compound, the “effectiveness as in vivo competitor of the PSMA-1–NIR probes” value in assay [2] was “unable to achieve effective competition”.
Regarding `NCCCC[C@H](NC(=O)N[C@@H](CCC(=O)O)C(=O)O)C(=O)O` [Cys-CO-Glu, (S)-2-(3-((S)-5-amino-1-carboxypentyl)ureido)pentanedioic acid], the IC50 in assay [1] was determined as 9.93 ± 0.07 nM. Besides, in assay [2], the “effectiveness as in vivo competitor of the PSMA-1–NIR probes” value is given as “unable to achieve effective competition”.

By IC50 is commonly meant the concentration at which inhibition is half-maximal. The low end stands for inhibition by little substance, the high end for a need for much substance.
